Our source for the Activity and IC50 values is ChEMBL document CHEMBL4011600, “Identification of compounds with cytotoxic activity from the leaf of the Nigerian medicinal plant, Anacardium occidentale L. (Anacardiaceae)” (Bioorg Med Chem, 2017).

Assay [1] concerns HeLa. As to the kind of experiment: Induction of morphological changes in human HeLa cells assessed as loss of cells by microscopic method. The format is functional, cell-based. The essentials:
(§1)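 HeLa cells seeded at 1×10^5 cells/ml and grown for 24 h at 37°C under 5% CO2, then exposed to compounds for 48 h. Cell loss and rounding of the remaining cells were judged against DMSO-treated controls by inverted phase microscopy at ×10 magnification, with camera images taken after treatment.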

In assay [2] the test system is HeLa. As to the kind of experiment: Induction of morphological changes in human HeLa cells assessed as cell rounding by microscopic method. The class given is functional, cell-based. The procedure, abridged:
as §1

Assay [3] has as its system HeLa. Description: Cytotoxicity against human HeLa cells assessed as reduction in cell viability after 48 hrs by Alamar blue staining based fluorescence assay. The class given is functional. The procedure, abridged: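 HeLa cells seeded at 1×10^5 cells/ml in MEM with 10% FBS, 1% NEAA, 2 mM glutamine and 1% antibiotic-antimycotic, grown 24 h at 37°C under 5% CO2. Compounds then added for 48 h at concentrations up to 1.6 mM. Readings normalized to DMSO-only controls set at 100%.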

Assay [4] concerns HeLa. As to the kind of experiment: Cytotoxicity against human HeLa cells assessed as reduction in cell viability at 2.5 uM after 48 hrs by Alamar blue staining based fluorescence assay relative to control. The format is functional. The procedure, abridged:
(§2)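 HeLa cells seeded at 1×10^5 cells/ml in MEM with 10% FBS, 1% NEAA, 2 mM glutamine and 1% antibiotic-antimycotic, grown 24 h at 37°C under 5% CO2. Compounds then added for 48 h at concentrations up to 1.6 mM. Alamar blue applied for 3 h, plates cooled to room temperature, fluorescence read at ex 544, em 590 nm. Readings normalized to DMSO-only controls set at 100%. IC50 taken from concentration-response curve fits, mean ± SEM, n=3-4.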
On the technique in general: Resazurin is reduced to fluorescent resorufin, in cell work by metabolically active cells.

For assay [5], the system named is HeLa. As to the kind of experiment: Cytotoxicity against human HeLa cells assessed as reduction in cell viability at 1 uM after 48 hrs by Alamar blue staining based fluorescence assay relative to control. The class given is functional. The essentials:
as §2

The subject of assay [6] is HeLa. Description: Cytotoxicity against human HeLa cells assessed as reduction in cell viability at 5 uM after 48 hrs by Alamar blue staining based fluorescence assay relative to control. The class given is functional. The procedure, abridged:
as §2

The IC50 is the concentration needed to halve the response being measured.

In the case of `C=C1C(=O)O[C@@H]2/C=C(/C)[C@H](O)C/C=C(\C)[C@@H](O)[C@H](OC(=O)/C(C)=C\C)[C@@H]12`, the Activity entry in the assay on HeLa [1], with HeLa [2] and with HeLa [3] was “Dose-dependent effect” in each case. Besides, in the assay with HeLa [3], the IC50 worked out at 36.2 µM.
In the case of `COC(=O)c1cc(OC)c(CCc2c(OC)cc(C(=O)OC)cc2OC)c(OC)c1`, in the assay on HeLa [3], the Activity result was “Dose-dependent effect” and the IC50 is 46.5 µM.
`COc1cccc2c1C(=O)c1c(O)c3c(c(O)c1C2=O)C[C@@](O)(C(=O)CO)C[C@@H]3O[C@H]1C[C@H](N)[C@H](O)[C@H](C)O1` [DOXORUBICIN]: the Activity in the assay on HeLa [4] amounted to 50.8%; with HeLa [5], 106.5%; in the assay with HeLa [6], 40%. Also, the IC50 with HeLa [3] was 2.3 µM.
Turning to `COC(=O)c1cc(O)c(O)c(O)c1` [GALLIC ACID METHYL ESTER], in the assay with HeLa [3], the Activity entry is “Dose-dependent effect” and the IC50 was determined as 267 µM.
